Source: ChEMBL document CHEMBL1142496, “Studies on enzyme-cleavable dialkoxymethyl-cyclosaligenyl-2',3'-dideoxy-2',3'-didehydrothymidine monophosphates” (J Med Chem, 2008)

system: not listed separately; experiment: Stability in aqueous 25 mM phosphate buffer at pH 7.3 assessed as hydrolysis half life; assay type: physicochemical; conditions: not given
Method in brief: (§1)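 Chemical stability in aqueous 25 mM phosphate buffer at pH 7.3 or 7.6. Triester cleavage followed by HPLC; half-life refers to disappearance of the intact triester.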

SMILES	half-life
Cc1cn([C@H]2C=C[C@@H](COP3(=O)OCc4cc(C=O)cc(C(C)(C)C)c4O3)O2)c(=O)[nH]c1=O (stereo partly specified)	1 h
CC(=O)OC(OC(C)=O)c1cc2c(c(C(C)(C)C)c1)OP(=O)(OC[C@@H]1C=C[C@H](n3cc(C)c(=O)[nH]c3=O)O1)OC2 (stereo partly specified)	7.9 h
Cc1cn([C@H]2C=C[C@@H](CO[P@@]3(=O)OCc4cc(C(OC(=O)C(C)C)OC(=O)C(C)C)cc(C(C)(C)C)c4O3)O2)c(=O)[nH]c1=O	3.8 h
CC(=O)OC(OC(C)=O)c1cc2c(c(C(C)(C)C)c1)O[P@](=O)(OC[C@@H]1C=C[C@H](n3cc(C)c(=O)[nH]c3=O)O1)OC2	7.9 h
CC(=O)OC(OC(C)=O)c1cc2c(c(C(C)(C)C)c1)O[P@@](=O)(OC[C@@H]1C=C[C@H](n3cc(C)c(=O)[nH]c3=O)O1)OC2	8.3 h
Cc1cn([C@H]2C=C[C@@H](CO[P@@]3(=O)OCc4cc(C=O)cc(C(C)(C)C)c4O3)O2)c(=O)[nH]c1=O	1 h
Cc1cn([C@H]2C=C[C@@H](CO[P@]3(=O)OCc4cc(C=O)cc(C(C)(C)C)c4O3)O2)c(=O)[nH]c1=O	1.3 h
Cc1cn([C@H]2C=C[C@@H](COP3(=O)OCc4cc(C(C)(C)C)ccc4O3)O2)c(=O)[nH]c1=O (stereo partly specified)	7.2 h
Cc1cc(C=O)c2c(c1)COP(=O)(OC[C@@H]1C=C[C@H](n3cc(C)c(=O)[nH]c3=O)O1)O2 (stereo partly specified)	0.25 h

system: not listed separately; experiment: Stability in aqueous 25 mM phosphate buffer at pH 7.6 assessed as hydrolysis half life; assay type: physicochemical; conditions: not given; method in brief: as §1

SMILES	half-life
Cc1cn([C@H]2C=C[C@@H](COP3(=O)OCc4cc(C=O)cc(C(C)(C)C)c4O3)O2)c(=O)[nH]c1=O (stereo partly specified)	1.1 h
CC(=O)OC(OC(C)=O)c1cc2c(c(C(C)(C)C)c1)OP(=O)(OC[C@@H]1C=C[C@H](n3cc(C)c(=O)[nH]c3=O)O1)OC2 (stereo partly specified)	2.6 h
Cc1cn([C@H]2C=C[C@@H](CO[P@@]3(=O)OCc4cc(C(OC(=O)C(C)C)OC(=O)C(C)C)cc(C(C)(C)C)c4O3)O2)c(=O)[nH]c1=O	2.9 h
CC(=O)OC(OC(C)=O)c1cc2c(c(C(C)(C)C)c1)O[P@](=O)(OC[C@@H]1C=C[C@H](n3cc(C)c(=O)[nH]c3=O)O1)OC2	2.7 h
CC(=O)OC(OC(C)=O)c1cc2c(c(C(C)(C)C)c1)O[P@@](=O)(OC[C@@H]1C=C[C@H](n3cc(C)c(=O)[nH]c3=O)O1)OC2	2.4 h
Cc1cn([C@H]2C=C[C@@H](CO[P@@]3(=O)OCc4cc(C=O)cc(C(C)(C)C)c4O3)O2)c(=O)[nH]c1=O	0.3 h
Cc1cn([C@H]2C=C[C@@H](CO[P@]3(=O)OCc4cc(C=O)cc(C(C)(C)C)c4O3)O2)c(=O)[nH]c1=O	1.3 h
Cc1cc(C=O)c2c(c1)COP(=O)(OC[C@@H]1C=C[C@H](n3cc(C)c(=O)[nH]c3=O)O1)O2 (stereo partly specified)	0.3 h

system: Human immunodeficiency virus 2; experiment: Antiviral activity against HIV2 in thymidine kinase deficient human CEM/TK- cellss; assay type: functional, organism-based; conditions: Human immunodeficiency virus 2, CEM-TK(-)
Method in brief: (§2)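 Anti-HIV assay in T-lymphocytes: wild-type CEM/0 cells infected with HIV-1 or HIV-2, and thymidine kinase-deficient CEM/TK⁻ cells infected with HIV-2. Cells grown in RPMI-1640 with 10% heat-inactivated fetal calf serum. Read-out is the 50% effective concentration, given as the mean of two to three independent experiments.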

SMILES	EC50
Cc1cn([C@H]2C=C[C@@H](COP3(=O)OCc4cc(C=O)cc(C(C)(C)C)c4O3)O2)c(=O)[nH]c1=O (stereo partly specified)	15000 nM
CC(=O)OC(OC(C)=O)c1cc2c(c(C(C)(C)C)c1)OP(=O)(OC[C@@H]1C=C[C@H](n3cc(C)c(=O)[nH]c3=O)O1)OC2 (stereo partly specified)	780 nM
Cc1cn([C@H]2C=C[C@@H](CO[P@@]3(=O)OCc4cc(C(OC(=O)C(C)C)OC(=O)C(C)C)cc(C(C)(C)C)c4O3)O2)c(=O)[nH]c1=O	3600 nM
CC(=O)OC(OC(C)=O)c1cc2c(c(C(C)(C)C)c1)O[P@](=O)(OC[C@@H]1C=C[C@H](n3cc(C)c(=O)[nH]c3=O)O1)OC2	290 nM
CC(=O)OC(OC(C)=O)c1cc2c(c(C(C)(C)C)c1)O[P@@](=O)(OC[C@@H]1C=C[C@H](n3cc(C)c(=O)[nH]c3=O)O1)OC2	3900 nM
Cc1cn([C@H]2C=C[C@@H](CO[P@@]3(=O)OCc4cc(C=O)cc(C(C)(C)C)c4O3)O2)c(=O)[nH]c1=O	10000 nM
Cc1cn([C@H]2C=C[C@@H](CO[P@]3(=O)OCc4cc(C=O)cc(C(C)(C)C)c4O3)O2)c(=O)[nH]c1=O	2600 nM
Cc1cc(C=O)c2c(c1)COP(=O)(OC[C@@H]1C=C[C@H](n3cc(C)c(=O)[nH]c3=O)O1)O2 (stereo partly specified)	29000 nM

system: Human immunodeficiency virus 1; experiment: Antiviral activity against HIV1 in human wild type CEM/0 cellss; assay type: functional, organism-based; conditions: Human immunodeficiency virus 1, CCRF-CEM; method in brief: as §2

SMILES	EC50
Cc1cn([C@H]2C=C[C@@H](COP3(=O)OCc4cc(C=O)cc(C(C)(C)C)c4O3)O2)c(=O)[nH]c1=O (stereo partly specified)	390 nM
CC(=O)OC(OC(C)=O)c1cc2c(c(C(C)(C)C)c1)OP(=O)(OC[C@@H]1C=C[C@H](n3cc(C)c(=O)[nH]c3=O)O1)OC2 (stereo partly specified)	650 nM
Cc1cn([C@H]2C=C[C@@H](CO[P@@]3(=O)OCc4cc(C(OC(=O)C(C)C)OC(=O)C(C)C)cc(C(C)(C)C)c4O3)O2)c(=O)[nH]c1=O	890 nM
CC(=O)OC(OC(C)=O)c1cc2c(c(C(C)(C)C)c1)O[P@](=O)(OC[C@@H]1C=C[C@H](n3cc(C)c(=O)[nH]c3=O)O1)OC2	540 nM
CC(=O)OC(OC(C)=O)c1cc2c(c(C(C)(C)C)c1)O[P@@](=O)(OC[C@@H]1C=C[C@H](n3cc(C)c(=O)[nH]c3=O)O1)OC2	1100 nM
Cc1cn([C@H]2C=C[C@@H](CO[P@@]3(=O)OCc4cc(C=O)cc(C(C)(C)C)c4O3)O2)c(=O)[nH]c1=O	810 nM
Cc1cn([C@H]2C=C[C@@H](CO[P@]3(=O)OCc4cc(C=O)cc(C(C)(C)C)c4O3)O2)c(=O)[nH]c1=O	160 nM
Cc1cc(C=O)c2c(c1)COP(=O)(OC[C@@H]1C=C[C@H](n3cc(C)c(=O)[nH]c3=O)O1)O2 (stereo partly specified)	3600 nM

system: not listed separately; experiment: Stability in human CEM cells extracts at pH 6.9 assessed as hydrolysis half life; assay type: ADME, CCRF-CEM; conditions: CEM cell extracts
Method in brief: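 Enzymatic stability assay: triesters incubated in CEM cell extracts (pH 6.9) over varied incubation times. Acetic acid was not used to stop the reaction for acid-sensitive compounds. Samples analysed by HPLC to give the half-life of triester cleavage.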

SMILES	half-life
CC(=O)OC(OC(C)=O)c1cc2c(c(C(C)(C)C)c1)OP(=O)(OC[C@@H]1C=C[C@H](n3cc(C)c(=O)[nH]c3=O)O1)OC2 (stereo partly specified)	0.15 h
Cc1cn([C@H]2C=C[C@@H](CO[P@@]3(=O)OCc4cc(C(OC(=O)C(C)C)OC(=O)C(C)C)cc(C(C)(C)C)c4O3)O2)c(=O)[nH]c1=O	0.8 h
CC(=O)OC(OC(C)=O)c1cc2c(c(C(C)(C)C)c1)O[P@](=O)(OC[C@@H]1C=C[C@H](n3cc(C)c(=O)[nH]c3=O)O1)OC2	0.3 h
CC(=O)OC(OC(C)=O)c1cc2c(c(C(C)(C)C)c1)O[P@@](=O)(OC[C@@H]1C=C[C@H](n3cc(C)c(=O)[nH]c3=O)O1)OC2	0.15 h

system: not listed separately; experiment: Cytostatic activity against human wild type CEM/0 cellss; assay type: cell-based, CCRF-CEM; conditions: wild-type CEM/0 cells
Method in brief: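 Cytostatic activity on T-lymphocyte CEM cultures, reported as the 50% cytostatic concentration.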

SMILES	CC50
Cc1cn([C@H]2C=C[C@@H](COP3(=O)OCc4cc(C=O)cc(C(C)(C)C)c4O3)O2)c(=O)[nH]c1=O (stereo partly specified)	33000 nM
CC(=O)OC(OC(C)=O)c1cc2c(c(C(C)(C)C)c1)OP(=O)(OC[C@@H]1C=C[C@H](n3cc(C)c(=O)[nH]c3=O)O1)OC2 (stereo partly specified)	19000 nM
Cc1cn([C@H]2C=C[C@@H](CO[P@@]3(=O)OCc4cc(C(OC(=O)C(C)C)OC(=O)C(C)C)cc(C(C)(C)C)c4O3)O2)c(=O)[nH]c1=O	40000 nM
CC(=O)OC(OC(C)=O)c1cc2c(c(C(C)(C)C)c1)O[P@](=O)(OC[C@@H]1C=C[C@H](n3cc(C)c(=O)[nH]c3=O)O1)OC2	17000 nM
CC(=O)OC(OC(C)=O)c1cc2c(c(C(C)(C)C)c1)O[P@@](=O)(OC[C@@H]1C=C[C@H](n3cc(C)c(=O)[nH]c3=O)O1)OC2	51000 nM
Cc1cn([C@H]2C=C[C@@H](CO[P@@]3(=O)OCc4cc(C=O)cc(C(C)(C)C)c4O3)O2)c(=O)[nH]c1=O	41000 nM
Cc1cn([C@H]2C=C[C@@H](CO[P@]3(=O)OCc4cc(C=O)cc(C(C)(C)C)c4O3)O2)c(=O)[nH]c1=O	27000 nM
Cc1cc(C=O)c2c(c1)COP(=O)(OC[C@@H]1C=C[C@H](n3cc(C)c(=O)[nH]c3=O)O1)O2 (stereo partly specified)	29000 nM

system: not listed separately; experiment: Stability in RPMI-1640 medium containing 10% heat inactivated fetal calf serum at pH 7.6 assessed as hydrolysis half life; assay type: physicochemical; conditions: cattle, RPMI-1640 medium with 10% heat-inactivated fetal calf serum
Method in brief: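 Stability in RPMI-1640 culture medium with 10% fetal calf serum heat-inactivated for 30 min at 56 °C (pH 7.6). Handled like the cell-extract incubations, with medium in place of extract; triester half-life and formyl-product formation followed by HPLC.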

SMILES	half-life
Cc1cn([C@H]2C=C[C@@H](COP3(=O)OCc4cc(C=O)cc(C(C)(C)C)c4O3)O2)c(=O)[nH]c1=O (stereo partly specified)	1.5 h
CC(=O)OC(OC(C)=O)c1cc2c(c(C(C)(C)C)c1)OP(=O)(OC[C@@H]1C=C[C@H](n3cc(C)c(=O)[nH]c3=O)O1)OC2 (stereo partly specified)	2.8 h
Cc1cn([C@H]2C=C[C@@H](CO[P@@]3(=O)OCc4cc(C(OC(=O)C(C)C)OC(=O)C(C)C)cc(C(C)(C)C)c4O3)O2)c(=O)[nH]c1=O	4.5 h
CC(=O)OC(OC(C)=O)c1cc2c(c(C(C)(C)C)c1)O[P@](=O)(OC[C@@H]1C=C[C@H](n3cc(C)c(=O)[nH]c3=O)O1)OC2	2.9 h
CC(=O)OC(OC(C)=O)c1cc2c(c(C(C)(C)C)c1)O[P@@](=O)(OC[C@@H]1C=C[C@H](n3cc(C)c(=O)[nH]c3=O)O1)OC2	2.8 h
Cc1cn([C@H]2C=C[C@@H](CO[P@@]3(=O)OCc4cc(C=O)cc(C(C)(C)C)c4O3)O2)c(=O)[nH]c1=O	1.6 h
Cc1cn([C@H]2C=C[C@@H](CO[P@]3(=O)OCc4cc(C=O)cc(C(C)(C)C)c4O3)O2)c(=O)[nH]c1=O	1.7 h
Cc1cc(C=O)c2c(c1)COP(=O)(OC[C@@H]1C=C[C@H](n3cc(C)c(=O)[nH]c3=O)O1)O2 (stereo partly specified)	0.3 h

system: Human immunodeficiency virus 2; experiment: Antiviral activity against HIV2 in human wild type CEM/0 cellss; assay type: functional, organism-based; conditions: Human immunodeficiency virus 2, CCRF-CEM; method in brief: as §2

SMILES	EC50
Cc1cn([C@H]2C=C[C@@H](COP3(=O)OCc4cc(C=O)cc(C(C)(C)C)c4O3)O2)c(=O)[nH]c1=O (stereo partly specified)	1000 nM
CC(=O)OC(OC(C)=O)c1cc2c(c(C(C)(C)C)c1)OP(=O)(OC[C@@H]1C=C[C@H](n3cc(C)c(=O)[nH]c3=O)O1)OC2 (stereo partly specified)	800 nM
Cc1cn([C@H]2C=C[C@@H](CO[P@@]3(=O)OCc4cc(C(OC(=O)C(C)C)OC(=O)C(C)C)cc(C(C)(C)C)c4O3)O2)c(=O)[nH]c1=O	1900 nM
CC(=O)OC(OC(C)=O)c1cc2c(c(C(C)(C)C)c1)O[P@](=O)(OC[C@@H]1C=C[C@H](n3cc(C)c(=O)[nH]c3=O)O1)OC2	750 nM
CC(=O)OC(OC(C)=O)c1cc2c(c(C(C)(C)C)c1)O[P@@](=O)(OC[C@@H]1C=C[C@H](n3cc(C)c(=O)[nH]c3=O)O1)OC2	840 nM
Cc1cn([C@H]2C=C[C@@H](CO[P@@]3(=O)OCc4cc(C=O)cc(C(C)(C)C)c4O3)O2)c(=O)[nH]c1=O	1400 nM
Cc1cn([C@H]2C=C[C@@H](CO[P@]3(=O)OCc4cc(C=O)cc(C(C)(C)C)c4O3)O2)c(=O)[nH]c1=O	690 nM
Cc1cc(C=O)c2c(c1)COP(=O)(OC[C@@H]1C=C[C@H](n3cc(C)c(=O)[nH]c3=O)O1)O2 (stereo partly specified)	1400 nM
